Results collected from several papers.
Protocols differ between the studies behind these lines.
MLNR: Motilin receptor (MLNR, Homo sapiens, UniProt O43193)
ADAM17: Disintegrin and metalloproteinase domain-containing protein 17 (ADAM17, Homo sapiens, UniProt P78536)
MAPKAPK2: MAP kinase-activated protein kinase 2 (MAPKAPK2, Homo sapiens, UniProt P49137)

SMILES | target | assay | conditions | inhibition
O=C(Nc1cccnn1)N1CCN([C@@H]2CCOc3cc(C(F)(F)F)ccc32)CC1 | MLNR | cell-free assay | 20 µM | -3%
COc1cc(Nc2ncc(F)c(Nc3ccc4c(n3)NC(=O)C(C)(C)O4)n2)cc(OC)c1OC | Mitogen-activated protein kinase kinase kinase 12 (MAP3K12, Homo sapiens, UniProt Q12852) | binding, competition with immobilised ligand | 10 µM | 32%
CN(C)C(=O)COC(=O)Cc1ccc(OC(=O)c2ccc(NC(=N)N)cc2)cc1 | ADAM17 | enzyme activity, inhibitor | 10 µM | 6%
C#Cc1n[nH]c2c(-c3cn([C@@H](C)c4ccccc4)c(=O)[nH]c3=O)cc(F)cc12 | MAPKAPK2 | enzyme activity, inhibitor | 0.1 µM | 11.6%
c1ccc(C(NCCNC(c2ccccc2)c2ccccc2)c2ccccc2)cc1 | Vasopressin V1b receptor (AVPR1B, Homo sapiens, UniProt P47901) | cell-free assay | 10 µM | 0%
CCN(CC)CCCC[C@H](NC(=O)[C@H](CC(C)C)NC(=O)[C@H](C)NC(=O)[C@H](Cc1ccccc1)NC(=O)c1ccc(C(C)(C)C)cc1)C(=O)N[C@@H](CO)C(=O)OC | Vasopressin V1a receptor (AVPR1A, Homo sapiens, UniProt P37288) | ligand displacement, radioligand | 10 µM | 85%
CC(C)C[C@H](CC(=O)NO)C(=O)N[C@H](C(=O)N[C@@H](C)C(=O)NCCN)C(C)(C)C | ADAM17 | enzyme activity, inhibitor | 10 µM | 73%
Cn1cc(-c2cccc(N3CCc4c(sc5c4CC(C)(C)C5)C3=O)c2CO)cc(Nc2ccncn2)c1=O | Phosphatidylinositol 4,5-bisphosphate 3-kinase catalytic subunit alpha isoform (PIK3CA, Homo sapiens, UniProt P42336) | enzyme activity, inhibitor | 1 µM | 14%
C#Cc1n[nH]c2c(-c3cn([C@@H](C)c4ccccn4)c(=O)[nH]c3=O)cc(F)cc12 | MAPKAPK2 | enzyme activity, inhibitor | 0.1 µM | 11.8%
C[C@H](C(=O)N[C@H]1COc2ccccc2[C@@H]1S(C)(=O)=O)c1ccc(F)cc1 | Gamma-aminobutyric acid type B receptor subunit 1 (GABBR1, Homo sapiens, UniProt Q9UBS5) | cell-free assay | 10 µM | 4%
COc1cc2c(cc1OC)-c1c(oc3cc4c(cc3c1=O)CCO4)CO2 | Glycogen synthase kinase-3 beta (GSK3B, Homo sapiens, UniProt P49841) | enzyme activity, inhibitor, ADP detection | 100 µM | 14.3%
COCc1c(-c2cc3cc(C)cc(OC)c3s2)c2c(N)ncnn2c1CN1CCNC(=O)C1 | MLNR | ligand displacement, radioligand | 10 µM | 18%
N=C(N)c1ccc2cc(OC(=O)c3ccc(N=C(N)N)cc3)ccc2c1 | ADAM17 | enzyme activity, inhibitor | 10 µM | 5%
